Data published in ChEMBL document CHEMBL1141258, “Prismatomerin, a new iridoid from Prismatomeris tetrandra. Structure elucidation, determination of absolute configuration, and cytotoxicity” (J Nat Prod, 2007).
Activity calls are given as the source filed them. No cut-off for these calls is given here.

Key:
[1] = tested on: OVCAR-4; experiment: Growth inhibition of human OVACAR4 cells after 48 hrs by SRB assay; type: functional; conditions: OVCAR-4, 48 h
Summary of the method: (§1)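 Run at NCI in the 60-human-tumor-cell-line anticancer screen. Each compound was tested at a minimum of five concentrations at 10-fold dilutions.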

[2] = tested on: HT-29; experiment: Growth inhibition of human HT29 cells after 48 hrs by SRB assay; type: functional; conditions: HT-29, 48 h
Summary of the method: (§2)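 NCI 60 human tumour cell line in vitro anticancer screen, run at NCI. Compound tested at a minimum of five concentrations in 10-fold dilutions per cell line.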

[3] = tested on: HOP-62; experiment: Growth inhibition of human HOP62 cells after 48 hrs by SRB assay; type: functional; conditions: HOP-62, 48 h; summary of the method: as §1
[4] = tested on: SK-MEL-5; experiment: Growth inhibition of human SKMEL5 cells after 48 hrs by SRB assay; type: functional; summary of the method: as §1
[5] = tested on: A498; experiment: Growth inhibition of human A498 cells after 48 hrs by SRB assay; type: functional; conditions: A498, 48 h; summary of the method: as §1
[6] = tested on: PC-3; experiment: Growth inhibition of human PC3 cells after 48 hrs by SRB assay; type: functional; conditions: PC-3, 48 h; summary of the method: as §2
[7] = Toxicity in brine shrimp after 24 hrs; type: organism-based; conditions: artemia, in vivo; read-out: LD50
[8] = tested on: LOX IMVI; experiment: Growth inhibition of human LOXIMVI cells after 48 hrs by SRB assay; type: functional; summary of the method: as §1
[9] = tested on: NCI-H522; experiment: Growth inhibition of human NCI-H522 cells after 48 hrs by SRB assay; type: functional; conditions: NCI-H522, 48 h; summary of the method: as §2
[10] = tested on: COLO 205; experiment: Growth inhibition of human COLO205 cells after 48 hrs by SRB assay; type: functional; conditions: COLO 205, 48 h; summary of the method: as §2
[11] = tested on: A549; experiment: Antiproliferative activity against human A549 cells after 5 days by MTT assay; conditions: A549, 120 h
[12] = tested on: SNB-75; experiment: Growth inhibition of human SNB75 cells after 48 hrs by SRB assay; type: functional; summary of the method: as §2
[13] = tested on: A549; experiment: Growth inhibition of human A549 cells after 48 hrs by SRB assay; type: functional; conditions: A549, 48 h; summary of the method: as §1
[14] = tested on: IGROV-1; experiment: Growth inhibition of human IGROV1 cells after 48 hrs by SRB assay; type: functional; conditions: IGROV-1, 48 h, read-out: Log LC50 (the source's name) (converted); summary of the method: as §1
[15] = tested on: RXF 393; experiment: Growth inhibition of human RFX393 cells after 48 hrs by SRB assay; type: functional; conditions: RXF 393, 48 h; summary of the method: as §1
[16] = tested on: SK-MEL-28; experiment: Growth inhibition of human SK-MEL28 cells after 48 hrs by SRB assay; type: functional; conditions: SK-MEL-28, 48 h; summary of the method: as §2
[17] = tested on: 786-0; experiment: Growth inhibition of human 786-0 cells after 48 hrs by SRB assay; type: functional; conditions: 786-0, 48 h; summary of the method: as §1
[18] = tested on: MCF7; experiment: Growth inhibition of human MCF7 cells after 48 hrs by SRB assay; type: functional; conditions: MCF7, 48 h; summary of the method: as §1
[19] = tested on: SK-MEL-2; experiment: Growth inhibition of human SK-MEL2 cells after 48 hrs by SRB assay; type: functional; summary of the method: as §1
[20] = tested on: CAKI-1; experiment: Growth inhibition of human CAKI1 cells after 48 hrs by SRB assay; type: functional; conditions: CAKI-1, 48 h; summary of the method: as §1
[21] = tested on: HCT-15; experiment: Growth inhibition of human HCT15 cells after 48 hrs by SRB assay; type: functional; conditions: HCT-15, 48 h; summary of the method: as §1
[22] = tested on: SW-620; experiment: Growth inhibition of human SW620 cells after 48 hrs by SRB assay; type: functional; conditions: SW-620, 48 h; summary of the method: as §2
[23] = tested on: SF-539; experiment: Growth inhibition of human SF539 cells after 48 hrs by SRB assay; type: functional; conditions: SF-539, 48 h; summary of the method: as §1
[24] = tested on: BT-549; experiment: Growth inhibition of human BT549 cells after 48 hrs by SRB assay; type: functional; summary of the method: as §1
[25] = read-out: Log LC50 (the source's name) (converted)

COC(=O)C1=CO[C@@H]2O[C@H]3/C(=C\c4ccc(O)cc4)C(=O)O[C@]34C=C[C@H]1[C@H]24 [PRISMATOMERIN]
GI50 [1]: 575 nM
CC50 [1, 25]: > 100000 nM
TGI ([1]; read-out: Log TGI (converted)): 3470 nM
GI50 [2]: 107 nM
CC50 [2, 25]: > 100000 nM
GI50 [3]: 263 nM
CC50 [3, 25]: 2820 nM
TGI ([3]; read-out: Log TGI (converted)): 708 nM
Activity [4]: inactive
GI50 ([4]; SK-MEL-5, 48 h): < 10 nM
TGI ([4]; SK-MEL-5, 48 h, read-out: Log TGI (converted)): 186 nM
GI50 [5]: 234 nM
CC50 [5, 25]: 871 nM
TGI ([5]; read-out: Log TGI (converted)): 457 nM
GI50 [6]: 170 nM
CC50 [6, 25]: 3020 nM
LC50 at 24 h [7]: 195 nM
GI50 [8]: 20.9 nM
CC50 [8, 25]: 708 nM
TGI ([8]; read-out: Log TGI (converted)): 240 nM
GI50 [9]: 186 nM
CC50 [9, 25]: 1350 nM
GI50 [10]: 537 nM
CC50 [10, 25]: > 100000 nM
IC50 [11]: 1410 nM
Activity [12]: inactive
CC50 ([12]; SNB-75, 48 h, read-out: Log LC50 (the source's name) (converted)): > 100000 nM
GI50 [13]: 295 nM
CC50 [13, 25]: > 100000 nM
TGI ([13]; read-out: Log TGI (converted)): 832 nM
CC50 [14]: 851 nM
GI50 [15]: < 10 nM
CC50 [15, 25]: 661 nM
TGI ([15]; read-out: Log TGI (converted)): 162 nM
GI50 [16]: 316 nM
CC50 [16, 25]: > 100000 nM
GI50 [17]: 19.5 nM
CC50 [17, 25]: 550 nM
TGI ([17]; read-out: Log TGI (converted)): 195 nM
GI50 [18]: 120 nM
CC50 [18, 25]: > 100000 nM
TGI ([18]; read-out: Log TGI (converted)): 1000 nM
Activity [19]: inactive
GI50 ([19]; SK-MEL-2, 48 h): 166 nM
GI50 [20]: 126 nM
CC50 [20, 25]: 8710 nM
TGI ([20]; read-out: Log TGI (converted)): 501 nM
GI50 [21]: 162 nM
CC50 [21, 25]: 3800 nM
TGI ([21]; read-out: Log TGI (converted)): 575 nM
GI50 [22]: < 10 nM
CC50 [22, 25]: > 100000 nM
GI50 [23]: 257 nM
CC50 [23, 25]: > 100000 nM
TGI ([23]; read-out: Log TGI (converted)): 457 nM
Activity [24]: inactive
GI50 ([24]; BT-549, 48 h): 151 nM
